SR-BI DiI inh = inhibitors of mouse SR-BI mediated HDL lipid uptake; AID 488896; ldlA[mSR-BI] CHO cells, DiI-HDL uptake fluorescence, 3 h; inhibition, % at 12.5 µM; 320,000 tested, 0.96% active;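 active = mean replicate inhibition of at least 70% and a set share of replicates each scoring 70 or more; inconclusive = meets just one of the two criteria; inactive = fails both criteria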;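 note: 0% = median of neutral control wells and 100% = median of positive control wells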
Target sequence (Q61009 whole entry, looked up): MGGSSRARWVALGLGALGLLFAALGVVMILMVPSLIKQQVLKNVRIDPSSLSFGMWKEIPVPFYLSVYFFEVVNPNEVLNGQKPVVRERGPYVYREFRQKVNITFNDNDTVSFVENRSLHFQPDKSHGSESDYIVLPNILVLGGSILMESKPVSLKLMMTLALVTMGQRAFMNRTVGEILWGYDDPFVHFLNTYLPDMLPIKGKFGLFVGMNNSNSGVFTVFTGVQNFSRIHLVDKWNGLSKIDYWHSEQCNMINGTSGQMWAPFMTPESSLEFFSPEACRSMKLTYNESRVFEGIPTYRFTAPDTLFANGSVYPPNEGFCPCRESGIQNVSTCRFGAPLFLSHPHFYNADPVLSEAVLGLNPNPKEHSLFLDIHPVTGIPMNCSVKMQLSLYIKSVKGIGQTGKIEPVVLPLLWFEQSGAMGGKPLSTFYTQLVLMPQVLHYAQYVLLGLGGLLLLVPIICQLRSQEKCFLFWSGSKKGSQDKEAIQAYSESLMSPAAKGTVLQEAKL
beta cell repl = inducers of beta-cell replication in MIN6 cells; MIN6 cells proliferation, ATPlite luminescence, 48 h; cells starved in 0.2% serum; 100% = growth in 10% serum; proliferation, % at 10 µM; 330,000 tested, 0.29% active;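 active = compounds whose signal lies at least 3.5 SD above the mean of all wells on their plate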;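 note: 0% = DMSO-treated cells in low-serum medium and 100% = 10% serum control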
SR-BI DiI-HDL act = enhances SR-BI lipid uptake from DiI-HDL | CHO ldlA[mSR-BI] cells, DiI-HDL uptake fluorescence, 3 h; 100 = double the neutral-control signal | activation, % at 12.5 µM | 320,000 tested, 0.096% active | AID 504775;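 active = mean replicate activation of at least 60% and every replicate at or above 60%; inconclusive = mean or all-replicate condition met, but not both; inactive = mean below 60% and not all replicates reaching 60%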;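 note: 0% = median plate neutral-control signal and 100% = twice that signal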
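Test system: SR-BI-overexpressing, LDLR-lacking CHO cells; Medium: Ham's F12 with 0.5% BSA, HEPES 25 mM, pH 7.4; Schedule: 3 h, 37 °C; Technique: bottom-read fluorescence, 550/595 nm.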
Calb FLC = affects C. albicans growth with fluconazole. C. albicans CaCi-2 + fluconazole, Alamar Blue growth, 48 h. 300,000 tested, 0.57% active. growth inhibition, % (concentration not given with the values);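 active = growth inhibition above about 58% in most replicates, limit read from the data, passing the limit was not always enough; inconclusive = exactly half the replicates above a set limit; inactive = most replicates below a set limit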;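 note: all wells also contain fluconazole at 8 µg/ml as a sub-toxic cotreatment; 0% = median of DMSO wells and 100% = median of geldanamycin control wells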
HTR2A ag = agonists of mouse serotonin 5-HT2A receptor (HTR2A); CHO-K1 mHTR2A beta-arrestin complementation, luminescence; percent of 30 µM serotonin response; 360,000 tested, 0.66% active; AID 624169; activation, % at 7.6 µM;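 active = activation above a run cutoff, the mean activation of all tested compounds plus 3 SD, cut at about 14% in these data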;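 note: 0% = plate median of compound wells and 100% = 30 µM serotonin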
Ins promoter up = MIN6 insulin promoter up-regulation; MIN6 insulin promoter-GFP reporter, high-content imaging; hits give high values; z-score at 5 µM; 190,000 tested, 0.3% active; AID 1625;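 active = z-score above 3 at 5 µM with at least 500 cells counted in the well; inconclusive = wells under 500 cells, flagged as cytotoxic or low count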
The depositor's hits bear a star; ? = inconclusive; . = not tested or not shown. In the library only some 2.4% were active in any assay of this set; here they are far more common.

SMILES	SR-BI DiI inh	beta cell repl	SR-BI DiI-HDL act	Calb FLC	HTR2A ag	Ins promoter up
O=[N+]([O-])c1ccc(O)c(/C=N/Nc2nc3ccccc3[nH]2)c1	87*	-6	-87	32	-4	-0.55
OCC[C@@H]1C[C@H](O)[C@@H](O)[C@]2(OCCc3cc(C(F)(F)F)ccc32)O1	.	.	.	.	-2	.
COc1ccc(N(CC(=O)NC2CCCC2)C(=O)CCC(=O)Nc2nc(C)cs2)cc1OC	16	-2	-16	0	2	.
COC(=O)c1cc2c(ccn2-c2ccc(F)cc2)n1Cc1ccc(OC)cc1	68	0	-68	-2	-3	0.14
N=C(N)c1ccc(Cl)cc1	-7	0	7	-11	0	0.12
CCn1c(SCC(=O)Nc2ccc(F)cc2)nnc1C1CC1	-3	-4	3	0	3	.
CC[n+]1c(C=C2C=C(C)OC(C)=C2)sc2ccccc21	-25	-5	25	108*	4	?
CN(c1cccc(F)c1)c1cc2c(c3c1ccn3C)C1CCC2O1 (configuration not stated)	.	.	.	.	-19	.
COc1ccccc1NC(=O)Nc1nc(CC(=O)NCc2c(F)cccc2F)cs1	72*	4	-72	-6	-5	.
Cc1nc(CN2CCCCC2)cc(=O)[nH]1	-7	-1	7	-8	-1	0.59
C/C(CC(=O)Nc1ccc(Cl)c(C(F)(F)F)c1)=N\NC(=O)c1cc2ccccc2cc1O	112*	0	-112	3	-5	0.03
COc1ccc(-n2c(=O)c3c4c(sc3n3c(=S)[nH]nc23)CCCC4)cc1	-6	-2	6	93*	1	0.03
N#Cc1c2c(c(-n3cnc4ccccc43)n3c1nc1ccccc13)CCC2	-5	-1	5	-3	1	4.8*
Cn1c(=N)n(CC(=O)c2ccccc2)c2ccccc21	.	-3	.	0	-4	-0.24
CCC1CCCCN1C(=O)CCn1c(=O)oc2ccccc21 (configuration not stated)	2	-1	-2	1	8	.
CC1(C(=O)NS(=O)(=O)c2ccc(C#N)cc2)CCN1C(=O)Cc1ccsc1 (configuration not stated)	.	.	.	.	-1	.
CCc1ccccc1NC(=O)CN1CCN(C(=O)CCC(=O)N2CCC(c3ccccc3)=N2)CC1	48	-2	-48	.	9	.
CC(=O)N1CCN(c2ccc(Nc3ncnc4c3oc3ccccc34)cc2)CC1	29	-2	-29	8	9	.
Cc1cc(/C=N/NC(=O)COc2cccc3cccnc23)c(C)n1-c1ccc(O)cc1	-9	-2	9	7	3	-0.23
CCOC(=O)c1cc(NC(=O)N(CC)C2CCCCC2)c(C)nc1C	77*	2	-77	?	4	.
Cc1cccc(C(=O)Nc2ccc(C(=O)N/N=C/c3ccc4c(c3)OCO4)cc2)c1	85*	1	-85	-5	-6	.
CC(C)Oc1nc(-c2ccc(Cl)cc2)nc2ccccc12	33	-6	-33	-4	-3	-0.17
COc1ccc(C(=O)NNC(=O)Cc2ccc(-c3ccccc3)cc2)cc1OC	5	-2	-5	7	-6	-0.73
CCc1ccc2nc3sc(C(=O)N4CCc5ccccc54)c(N)c3cc2c1	.	-5	.	-16	.	4.9*
C=CCN(CC(O)c1cccc([N+](=O)[O-])c1)C(C)CCc1ccccc1 (configuration not stated)	-26	-4	26	-1	0	-0.02
SMILES	SR-BI DiI inh	beta cell repl	SR-BI DiI-HDL act	Calb FLC	HTR2A ag	Ins promoter up
O=C(c1cc(-c2ccccc2)n[nH]1)N1CCc2c([nH]c3ccccc23)C1c1ccccn1 (configuration not stated)	29	-5	-29	98*	-3	.
CC(=O)c1ccc(S(=O)(=O)Oc2ccc(-c3ccc(C(=O)O)cc3)cc2)cc1	.	-1	.	-7	-2	.
COC(=O)c1cccc(NC(=S)Nc2ccccc2Cl)c1	29	-2	-29	0	0	0.7
Cc1ccc(NC(=O)c2ccccc2)cc1	8	-1	-8	-10	-1	-0.11
COc1cccc(OC)c1C(=O)N1CCN(Cc2ccccc2C)CC1	-67	1	67*	8	0	0.62
O=C(NNC(=O)C12CC3CC(CC(C3)C1)C2)c1cnccn1	-13	0	13	104*	-3	-0.04
CCOC(=O)c1cnc2c(cnn2C)c1NCc1ccc(OC)cc1	79*	-3	-79	14	4	-1.4
Cc1ccc(O)c(N=CC2=C(O)c3ccccc3C2=O)c1	118*	-3	-118	27	2	-0.84
O=C(NCc1nc2ccccc2[nH]1)C1=C[C@@H](c2ccc(C(F)(F)F)cc2)C[C@@H](OCc2ccc(CO)cc2)O1	-30	-8	30	8	-2	.
CC(=O)Nc1ccc2cnn(C(C)=O)c2c1	.	.	.	.	-2	.
CCC(C)OC(=O)C[N+](C)(C)CCOC1CC2CCC1(C)C2(C)C (configuration not stated)	2	-6	-2	87*	-2	-4.7
COc1ccc(CCNC(=O)c2ccco2)cc1OC	-8	-3	8	-5	3	.
COc1ccc(-c2c(-c3ccsc3)oc3ccc(N4CCOCC4)cc23)cc1	75*	-8	-75	10	8	.
O=C1C(Nc2ccccc2)=C(N2CCCCC2)C(=O)c2ccccc21	-14	-6	14	8	3	-1.2
O=C(N/N=C/c1ccncc1)c1cc2ccccc2cc1O	36	-5	-36	91*	-9	.
CC[n+]1c(/C=C2\Sc3ccccc3N2C)ccc2cccc(C)c21	76*	.	-76	102*	-7	?
O=C1NC(=O)/C(=C/c2cccc3ccccc23)S1	8	-4	-8	107*	2	.
Cc1ccc(Nc2nc(C)cc(C)c2C#N)c(C)c1	.	.	.	.	5	.
COc1cc(/C=N/Nc2nc3ccccc3s2)ccc1OC(=O)c1ccccc1F	30	-3	-30	0	1	0.17
CCn1c(O)c(/C=N/NC(=O)c2ccncc2)c(=O)n(CC)c1=S	74*	.	-74	44	-2	-0.11
ON=Cc1ccnc2ccccc12	.	.	.	.	5	.
COc1ccc(CNC(=O)CN2C(=O)NC(Cc3ccccc3)(c3ccccc3)C2=O)cc1OC (configuration not stated)	14	6	-14	.	4	.
CCc1cc(C(=O)N=Nc2c(O)[nH]c3c(Br)cc(Br)cc23)c2ccccc2n1	58	-5	-58	-1	3	-1.1
CCOc1ccc(NC(=O)CN(C)C(=O)c2ccccc2OCCOc2ccccc2)cc1OCC	82*	2	-82	.	8	.
COc1ccc(OC)c(CN2CCN(C(=O)c3ccc(S(=O)(=O)Nc4ccccc4F)cc3)CC2)c1	58	0	-58	.	-5	.

Screens (PubChem BioAssay)
